Experimental findings from paper PMC8830364 (Bioorganic & medicinal chemistry letters, 2021) are described below.

A word on the Ki: it is the equilibrium dissociation constant of an inhibitor or competing ligand from its target. Higher therefore signals weaker binding. The half-life is how long it takes for the measured level to halve. A low value points to rapid decline.

Bounds are passed on as bounds.

Series [1] in a line: Chemical stability in human plasma. The class given is in vitro ADME. The note with it: pooled human plasma, 37 °C; for Stability in human plasma (in words): 2.5 μM, 0, 30, 60, 120 min; for Half time in human plasma: 2.5 μM, 0-120 min. In a few lines: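 Test compound at 2.5 μM (below its K_M) incubated in pooled plasma from healthy volunteers at 37 °C, in triplicate, sampled at 0, 30, 60 and 120 min. Remaining analyte was quantified by LC-MS/MS in MRM mode. Degradation was treated as first-order: the slope of ln(concentration) versus time gave the rate constant k, from which t1/2 was calculated.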

The target in series [2] is T1, Human neutrophil elastase (HNE) (Homo sapiens, UniProt P08246).
T1 sequence (P08246 30-267): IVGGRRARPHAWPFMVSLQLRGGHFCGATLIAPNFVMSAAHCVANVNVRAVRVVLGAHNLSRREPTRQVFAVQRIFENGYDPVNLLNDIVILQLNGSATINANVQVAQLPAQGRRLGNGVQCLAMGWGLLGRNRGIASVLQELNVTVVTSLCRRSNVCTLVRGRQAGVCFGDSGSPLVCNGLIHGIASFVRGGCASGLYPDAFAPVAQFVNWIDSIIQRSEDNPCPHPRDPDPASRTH
Description: HNE inhibitory activity. The format is biochemical. Conditions: for HNE inhibitory activity (in words): as described.

Series [3] can be described thus: Stability in aqueous buffer. The class given is physicochemical. Conditions: for half-life: Half-life (t1/2) for the spontaneous hydrolysis.

With `Cc1cccc(C(=O)n2cc3c(n2)CCCC3=O)c1` [Compound 6a], in series [1], the “Stability in human plasma (in words)” value is listed as “rapid degradation rate” and the “Half time in human plasma” value is approximately 6 min.

For `O=C1CCCc2nn(-c3cccc(C(F)(F)F)c3)cc21` [Compound 6c], in series [2], the Ki was more than 50 µM and the “HNE inhibitory activity (in words)” value is recorded as “complete inactivity”. Consider `O=C1CCCc2nn(Cc3cccc(C(F)(F)F)c3)cc21` [Compound 6d], for which, in series [2], the Ki is more than 50 µM and the “HNE inhibitory activity (in words)” value is on record as “complete inactivity”. For the same molecule, the “Stability in human plasma (in words)” value in series [1] was “maintained their spiked concentration for all of the incubation times”. For the molecule `O=C1CCCc2nn(Cc3ccccc3)cc21` [Compound 6e], in series [2], the Ki is more than 50 µM and the “HNE inhibitory activity (in words)” value is on record as “complete inactivity”. As to `CC(C)(C)OC(=O)N1CCN(C(=O)Cn2cc3c(n2)CCCC3=O)CC1` [Compound 6g], the Ki in series [2] is more than 50 µM. Same read-out and setting: for `O=C1CCCc2nn(CC(=O)N3CCNCC3)cc21` [Compound 6h] the value was more than 50 µM. Consider `Cc1cccc(C(=O)n2ncc3c2CCCC3=O)c1` [Compound 7a], for which, in series [1], the “Stability in human plasma (in words)” value is reported as “rapid degradation rate” and the “Half time in human plasma” value was approximately 6 min. For the molecule `O=C1CCCc2c1cnn2-c1cccc(C(F)(F)F)c1` [Compound 7c], in series [2], the Ki was more than 50 µM and the “HNE inhibitory activity (in words)” value is on record as “complete inactivity”. `O=C1CCCc2c1cnn2Cc1cccc(C(F)(F)F)c1` [Compound 7d]: in series [2], the Ki is more than 50 µM and the “HNE inhibitory activity (in words)” value is listed as “complete inactivity”. Also, the “Stability in human plasma (in words)” value in series [1] is reported as “maintained their spiked concentration for all of the incubation times”.

Consider `O=C1CCCc2c1cnn2Cc1ccccc1` [Compound 7e], for which, in series [2], the Ki is more than 50 µM and the “HNE inhibitory activity (in words)” value is listed as “complete inactivity”. With `CC(C)(C)OC(=O)N1CCN(C(=O)Cn2ncc3c2CCCC3=O)CC1` [Compound 7g], in series [2], the Ki is more than 50 µM. For the molecule `O=C(C1CC1)n1cc2c(n1)CCC(Br)(Br)C2=O` [Compound 9b, 5,5-dibromo-2-(cyclopropanecarbonyl)-2,5,6,7-tetrahydro-4H-indazol-4-one], in series [3], the half-life is 235 ± 18.2 min. Turning to `CC(C)(C)OC(=O)n1cc2c(n1)CCC(Br)C2=O` (stereo not drawn) [Compound 9e], in series [2], the Ki was more than 50 µM and the “HNE inhibitory activity (in words)” value is “low active or devoid of HNE inhibitory activity”. For the molecule `O=C1c2cn(CC(=O)N3CCN(c4ccccc4)CC3)nc2CCC1Br` (stereo not drawn) [Compound 9f], in series [2], the Ki was more than 50 µM and the “HNE inhibitory activity (in words)” value is given as “low active or devoid of HNE inhibitory activity”. For `O=C1c2cnn(C(=O)C3CC3)c2CCC1Br` (stereo not drawn) [Compound 10a], in series [3], the “Half-life (t1/2) for the spontaneous hydrolysis” value is listed as 38.7 ± 4.1 min and the half-life was found to be 53.9 min. Turning to `O=C1c2cnn(CC(=O)N3CCN(c4ccccc4)CC3)c2CCC1Br` (stereo not drawn) [Compound 10d], in series [2], the Ki is more than 50 µM and the “HNE inhibitory activity (in words)” value was “low active or devoid of HNE inhibitory activity”. Take `O=C(C1CC1)N(C(=O)C1CC1)C1CCCc2c1cnn2-c1ccccc1` (stereo not drawn) [Compound 14a]: the Ki in series [2] was more than 50 µM. Still for that read-out and setting: for `O=C(NC1CCCc2c1cnn2-c1ccccc1)C1CC1` (stereo not drawn) [Compound 14b] the value was more than 50 µM; for `Cc1cccc(C(=O)NC2CCCc3c2cnn3-c2ccccc2)c1` (stereo not drawn) [Compound 14c], more than 50 µM.
